Only some compounds are listed: those with a hit (about 1.6% of all), similar ones and a draw of the others.
PfGluPho inh – PfG6PD (Plasmodium falciparum) enzyme inhibition. PfGluPho enzyme, NADPH resazurin-diaphorase fluorescence. inhibition, % at 20 µM. 350,000 tested, 0.78% active. AID 504690;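 active = inhibition reaching at least a set limit at 20 µM in the primary screen, cut at about 59% in these data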;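 also: 0% = DMSO wells with substrate and 100% = DMSO wells lacking glucose-6-phosphate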
ATG4B inhibitor – blocks human ATG4B protease cleavage of LC3 substrate. Q9Y4P1. ATG4B cleavage of LC3-PLA2, NBD-HPC fluorescence, 1 h. inhibition, % at 8.33 µM. 340,000 tested, 0.51% active; in the data active = inhibition above about 40%
PKA-R2B act – activates the human PKA-R2B holoenzyme complex | P22694+P31323 | AID 504700 | 340,000 tested, 0.079% active | activation, % at 11.4 µM | PKA-R2B holoenzyme dissociation, Cy5-IP20 fluorescence polarization; R2B truncated from residue 108, S112A mutant; 0% DMSO only, 100% 113 µM cGMP;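 active = activation above a cutoff set at the mean over all compounds plus 3 SD, cut at about 18% in these data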;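 also: higher means more holoenzyme dissociation and a rise in polarization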
Target sequence (P31323 whole entry, looked up, other chains not shown, the tested form may be a part): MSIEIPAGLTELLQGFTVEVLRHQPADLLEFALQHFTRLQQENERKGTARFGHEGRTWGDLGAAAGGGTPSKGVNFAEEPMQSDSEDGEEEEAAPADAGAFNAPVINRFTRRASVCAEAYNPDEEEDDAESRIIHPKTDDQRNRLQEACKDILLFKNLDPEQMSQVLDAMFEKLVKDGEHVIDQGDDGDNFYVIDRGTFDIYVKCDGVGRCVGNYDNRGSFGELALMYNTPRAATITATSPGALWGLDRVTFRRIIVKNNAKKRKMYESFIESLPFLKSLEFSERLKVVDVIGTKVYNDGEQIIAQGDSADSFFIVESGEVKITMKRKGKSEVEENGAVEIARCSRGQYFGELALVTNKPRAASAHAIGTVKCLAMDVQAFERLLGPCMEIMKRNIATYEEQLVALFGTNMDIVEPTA
T cell HTS – T cell immune modulation candidate. 2C CD8+ T cell-vesicle binding, flow cytometry; stronger effect = lower value. response (vesicle binding), % at 7 µM. 330,000 tested, 0.068% active;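 active = response, share of CD8 T cells binding vesicles, and their 90th percentile fluorescence all below set limits, cut at about 80% in these data, passing the limit was not always enough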;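 also: values below 100% mean blocked vesicle binding to the CD8+ T cells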
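Test system: purified 2C TCR transgenic mouse naive CD8+ T cells. Probe or stimulus: QL9-peptide-loaded Drosophila micro-vesicles bearing Ld, ICAM-1 and B7-1. Incubation: binding step 1.5 h, 37 °C, antibody labelling 20 min, ice. Measured by: flow cytometry of vesicle-bound cells.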
HKDC1 inhibitor – inhibitors of human hexokinase HKDC1 | Q2TB90 | recombinant HKDC1, G6PDH/diaphorase resazurin coupled fluorescence | inhibition, % at 20 µM | 340,000 tested, 0.16% active;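 active = inhibition above about 35% when tested at 20 µM, limit read from the data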;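 also: plate controls were DMSO wells with enzyme for no effect and DMSO wells lacking enzyme for full effect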
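Assay system – recombinant HKDC1 (HK5) hexokinase enzyme, produced in-house · Input – HKDC1 at 5 µg/mL · Reagent – glucose plus 1 mM ATP as hexokinase substrates · Timing – 90 min reaction incubation at room temperature, dark · Measured by – G6PDH/diaphorase-coupled fluorescence, 1 mM NADP, 100 µM resazurin, 525/613 nm · Benchmarks – DMSO-enzyme wells negative, buffer-substituted wells positive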
PKA-R1A activ – PKA-R1A complex activation; 340,000 tested, 0.083% active; activation, % at 11.4 µM; PKA-R1A dissociation, Cy5-IP20 fluorescence polarization; scaled: DMSO 0%, 113 µM cGMP 100%; P00514+P68181;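 active = percent activation above the mean of all tested compounds plus 3 SD, cut at about 19% in these data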;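 also: higher means more PKAc released from R1A so a rise in polarization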
HKDC1 act conf2 – confirmation of human HKDC1 activators. shares compounds with HKDC1 inhibitor. recombinant HKDC1, G6PDH/diaphorase resazurin fluorescence; stronger effect = lower value. inhibition, % at 20 µM. 740 tested, 14% active. AID 504708;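 active = inhibition at or below a set negative limit, negative inhibition meaning the enzyme was activated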
An asterisk follows results filed as active.

Results for Cc1ccc(NC(=O)CNC(C)c2ccccc2)cc1 (stereo not drawn) ?
PfGluPho inh: -7; ATG4B inhibitor: 4; PKA-R2B act: 5; T cell HTS: 301; HKDC1 inhibitor: -4; PKA-R1A activ: 1

How did Cc1cc(NC(=O)Cc2ccccc2[N+](=O)[O-])no1 do in these assays?
PfGluPho inh: 2; ATG4B inhibitor: -5; PKA-R2B act: -3; T cell HTS: 185; HKDC1 inhibitor: -4; PKA-R1A activ: -5

Results for O=C(/C=C/Sc1ccccc1)c1ccccc1 ?
PfGluPho inh: 25; ATG4B inhibitor: -8; PKA-R2B act: -7; T cell HTS: 725; HKDC1 inhibitor: 36*; PKA-R1A activ: -8; HKDC1 act conf2: 2

How did S=c1[nH]nc(-c2cc(-c3ccccc3)n[nH]2)n1/N=C/c1ccccc1 do in these assays?
PfGluPho inh: 29; ATG4B inhibitor: -12; PKA-R2B act: -4; T cell HTS: 185; HKDC1 inhibitor: 7; PKA-R1A activ: -4

Results for COc1ccc(N2CCN(C(=O)CSc3nnc4n3C(C)(C)Cc3ccccc3-4)CC2)cc1 ?
PfGluPho inh: 0; ATG4B inhibitor: -9; PKA-R2B act: 1; T cell HTS: 981; HKDC1 inhibitor: -23; PKA-R1A activ: -10

Results for CC1CCc2c(c3ccccc3n2C(=O)CCl)C1 (stereo not drawn) ?
PfGluPho inh: 12; ATG4B inhibitor: -2; PKA-R2B act: -2; T cell HTS: 158; HKDC1 inhibitor: 46*; PKA-R1A activ: -4; HKDC1 act conf2: -11

What do the screens show for `O=C(Cc1ccccc1)N/N=C/c1cc(Br)cc(Br)c1O`?
PfGluPho inh: -47; ATG4B inhibitor: -6; PKA-R2B act: -1; T cell HTS: 235; HKDC1 inhibitor: -16; PKA-R1A activ: -7

What do the screens show for `CC(C)c1nc2oc3c(=O)[nH]cnc3c2c2c1CCC2`?
PfGluPho inh: 9; ATG4B inhibitor: 6; PKA-R2B act: -11; T cell HTS: 252; HKDC1 inhibitor: 22; PKA-R1A activ: -12

How did COc1ccc2c(c1)/C(=C\c1cccc(/C=C3/C(=O)Nc4ccc(OC)cc43)n1)C(=O)N2 do in these assays?
PfGluPho inh: 22; ATG4B inhibitor: -4; PKA-R2B act: -11; HKDC1 inhibitor: 37*; PKA-R1A activ: -6; HKDC1 act conf2: 24

How did COc1ccc(Br)cc1CNC(=O)C1CCCN(S(=O)(=O)N2CCC(C)CC2)C1 (stereo not drawn) do in these assays?
PfGluPho inh: 8; PKA-R2B act: 4; PKA-R1A activ: -3

How did Cc1ccsc1C(=O)OCC(=O)c1ccc(OC(F)F)cc1 do in these assays?
PfGluPho inh: -2; ATG4B inhibitor: 10; PKA-R2B act: -6; T cell HTS: 449; HKDC1 inhibitor: -7; PKA-R1A activ: -11

How did COC(=O)Cn1c2ccc(F)cc2c2nc(C)sc21 do in these assays?
PfGluPho inh: 13; ATG4B inhibitor: 1; PKA-R2B act: -2; T cell HTS: 204; HKDC1 inhibitor: -92; PKA-R1A activ: 0; HKDC1 act conf2: -90*

What do the screens show for `CCc1ccc2c(c1)C(NC(C)=O)C(=O)N2CCN1CCOCC1` (stereo not drawn)?
PfGluPho inh: 20; ATG4B inhibitor: 6; PKA-R2B act: 7; T cell HTS: 81; HKDC1 inhibitor: 80*; PKA-R1A activ: 11; HKDC1 act conf2: 57

Results for O=C(NN1CCOCC1)c1ccc(Cl)c([N+](=O)[O-])c1 ?
PfGluPho inh: 5; ATG4B inhibitor: -3; PKA-R2B act: -12; T cell HTS: 275; HKDC1 inhibitor: 36*; PKA-R1A activ: -5; HKDC1 act conf2: -34

What do the screens show for `CN(C)c1ccc(C=C2C=Cc3ccccc32)cc1`?
PfGluPho inh: 11; ATG4B inhibitor: 8; PKA-R2B act: -1; HKDC1 inhibitor: 6; PKA-R1A activ: -8

How did C#Cc1ccc([C@@H]2C=C(C(=O)NCc3ccccc3)O[C@H](OCC)[C@H]2CCCO)cc1 do in these assays?
PfGluPho inh: 10; ATG4B inhibitor: -5; PKA-R2B act: 1; T cell HTS: 444; HKDC1 inhibitor: -2; PKA-R1A activ: -2

Results for Cc1cccc2c(N=NC(=O)c3ccc(NS(=O)(=O)c4cccs4)cc3)c(O)[nH]c12 ?
PfGluPho inh: 59; ATG4B inhibitor: -4; PKA-R2B act: 8; T cell HTS: 294; HKDC1 inhibitor: 36*; PKA-R1A activ: 0; HKDC1 act conf2: 63

What do the screens show for `Cc1cccc(-n2c3nc(=O)[nH]c(=O)c-3cc3cc([N+](=O)[O-])ccc32)c1`?
PfGluPho inh: 31; ATG4B inhibitor: 7; PKA-R2B act: -16; T cell HTS: 198; HKDC1 inhibitor: 42*; PKA-R1A activ: -2; HKDC1 act conf2: 47

What do the screens show for `S=C(NN=C(c1ccccc1)c1ccccn1)N(Cc1ccccn1)Cc1ccccn1`?
PfGluPho inh: 47; ATG4B inhibitor: 3; PKA-R2B act: -4; HKDC1 inhibitor: -46; PKA-R1A activ: -15; HKDC1 act conf2: -59*

How did Oc1ccc(/C=N/Nc2nccnc2Cl)c(O)c1 do in these assays?
PfGluPho inh: -24; ATG4B inhibitor: -10; PKA-R2B act: 4; T cell HTS: 232; HKDC1 inhibitor: -5; PKA-R1A activ: 11

How did O=c1oc2cc(Oc3c([N+](=O)[O-])cc(C(F)(F)F)cc3[N+](=O)[O-])ccc2c2c1CCCC2 do in these assays?
PfGluPho inh: 14; ATG4B inhibitor: 5; PKA-R2B act: -8; T cell HTS: 550; HKDC1 inhibitor: 40*; PKA-R1A activ: -1; HKDC1 act conf2: 3

What do the screens show for `O=C(O)c1ccc(N=NN2CCCCCC2)cc1`?
PfGluPho inh: -17; ATG4B inhibitor: -3; PKA-R2B act: -11; T cell HTS: 86; HKDC1 inhibitor: -7; PKA-R1A activ: -15

Results for O=C1C(C2=C(O)c3ccccc3C2=O)=Nc2ccccc21 ?
PfGluPho inh: 17; ATG4B inhibitor: -14; PKA-R2B act: -9; T cell HTS: 784; HKDC1 inhibitor: -242; PKA-R1A activ: -11; HKDC1 act conf2: -162*

How did COc1ccccc1NS(=O)(=O)c1cc(N)ccc1N1CCOCC1 do in these assays?
PfGluPho inh: 55; ATG4B inhibitor: -7; PKA-R2B act: -2; T cell HTS: 269; HKDC1 inhibitor: -7; PKA-R1A activ: 2

What do the screens show for `O=C(O)CSc1cc(NS(=O)(=O)c2ccc(Br)cc2)c2ccccc2c1O`?
PfGluPho inh: 100*; ATG4B inhibitor: 8; PKA-R2B act: 1; T cell HTS: 126; HKDC1 inhibitor: 59*; PKA-R1A activ: -1; HKDC1 act conf2: 37

Bioassay records (PubChem BioAssay)
